In ChEMBL document CHEMBL5512679, “In Silico Assisted Identification, Synthesis, and In Vitro Pharmacological Characterization of Potent and Selective Blockers of the Epilepsy-Associated KCNT1 Channel” (J Med Chem, 2024):

Columns and labels:
[1] = target: T1, hERG (KCNH2) (Homo sapiens, UniProt Q12809); assay: Inhibition of hERG expressed in HEK293 cells at 10 uM by thallium flux assay relative to control; conditions: HEK293 cells that express hERG
[2] = Plasma protein binding in human at 10 uM incubated for 4 hrs by rapid equilibrium dialysis based LC-MS/MS analysis; type: ADME, cell-free; conditions: read-out: PPB
[3] = target: Voltage-gated inwardly rectifying potassium channel KCNH2 (Homo sapiens, UniProt Q12809); assay: Inhibition of hERG transiently transfected in CHO cells at 10 uM at -100 mV holding potential by whole-cell patch clamp electrophysiology method; type: toxicity, cell-based
Summary of the method: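 hERG transiently expressed in CHO cells (eGFP co-transfection marker) and recorded by whole-cell patch clamp at 20–22 °C, 24 h post-transfection. […] Pipette (mM): 140 KCl, 2 MgCl2, 10 EGTA, 10 HEPES, 5 Mg-ATP. Protocol: 1 s steps from −80 to +60 mV, then 140 ms at −100 mV. Tail current at −100 mV read as I_drug/I_CTL with 10 μM drug; ≥3 cells.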

[4] = Stability in human plasma assessed as compound remaining incubated upto 120 mins […] by LC-MS analysis; type: ADME, cell-free; conditions: read-out: Stability
Summary of the method: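 Human plasma prewarmed to 37 °C and centrifuged; compound added at 37 °C. Samples taken at 0, 30, 60, 90 and 120 min, quenched into ice-cold methanol with internal standard, and measured by LC-MS as % remaining relative to 0 min. Duplicates; procaine as control.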

[5] = Intrinsic clearance in human liver microsomes incubated upto 60 mins in presence of NADPH and UDPGA by LC-MS analysis; type: ADME, Microsome; conditions: read-out: CLH
[6] = target: T2, Potassium channel subfamily T member 1 (Homo sapiens, UniProt Q5JUK3); assay: Inhibition of human KCNT1 (98 to 354 residues) expressed in CHO cells assessed as reduction in thallium fluorescent signal incubated for 15 mins followed by LOX addition measured after 15 mins by FluxOR green dye based fluorescence analysis; type: cell-based
T2 sequence (Q5JUK3 whole entry): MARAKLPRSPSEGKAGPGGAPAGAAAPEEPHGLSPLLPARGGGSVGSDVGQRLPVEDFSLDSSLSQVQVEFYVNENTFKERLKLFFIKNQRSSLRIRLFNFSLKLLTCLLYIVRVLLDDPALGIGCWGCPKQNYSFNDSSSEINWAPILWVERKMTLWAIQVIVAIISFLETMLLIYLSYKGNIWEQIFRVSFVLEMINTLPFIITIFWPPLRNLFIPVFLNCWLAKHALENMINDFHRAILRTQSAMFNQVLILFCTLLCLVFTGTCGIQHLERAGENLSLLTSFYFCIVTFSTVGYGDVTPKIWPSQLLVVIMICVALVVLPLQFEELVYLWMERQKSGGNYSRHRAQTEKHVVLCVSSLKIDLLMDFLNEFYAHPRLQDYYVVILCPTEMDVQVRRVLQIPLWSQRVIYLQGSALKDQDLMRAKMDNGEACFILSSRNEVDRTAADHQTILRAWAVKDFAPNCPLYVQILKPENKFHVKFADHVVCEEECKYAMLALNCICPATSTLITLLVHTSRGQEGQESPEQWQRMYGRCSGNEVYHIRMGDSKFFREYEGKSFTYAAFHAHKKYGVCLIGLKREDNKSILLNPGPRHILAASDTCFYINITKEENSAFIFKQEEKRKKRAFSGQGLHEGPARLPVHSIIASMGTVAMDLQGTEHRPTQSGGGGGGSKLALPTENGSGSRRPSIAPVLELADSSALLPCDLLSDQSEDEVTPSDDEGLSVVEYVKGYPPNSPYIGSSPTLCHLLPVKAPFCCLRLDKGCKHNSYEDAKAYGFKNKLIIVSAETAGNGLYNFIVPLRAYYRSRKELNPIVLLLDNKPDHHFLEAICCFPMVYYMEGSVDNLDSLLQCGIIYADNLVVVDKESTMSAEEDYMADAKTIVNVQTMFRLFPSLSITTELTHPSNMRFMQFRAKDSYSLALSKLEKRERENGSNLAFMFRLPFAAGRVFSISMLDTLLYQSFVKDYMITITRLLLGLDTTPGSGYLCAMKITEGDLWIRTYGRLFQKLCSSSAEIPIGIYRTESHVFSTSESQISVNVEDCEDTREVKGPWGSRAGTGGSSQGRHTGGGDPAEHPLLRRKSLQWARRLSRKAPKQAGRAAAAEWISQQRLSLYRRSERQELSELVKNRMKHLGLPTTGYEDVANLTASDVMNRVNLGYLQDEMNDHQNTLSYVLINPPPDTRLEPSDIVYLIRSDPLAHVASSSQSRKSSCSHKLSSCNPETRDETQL

[7] = target: T1, hERG (KCNH2); assay: Inhibition of hERG transiently transfected in CHO cells at 10 uM at -100 mV holding potential by whole-cell patch clamp electrophysiology method relative to control; type: toxicity, cell-based; conditions: CHO cells transiently transfected with hERG
[8] = target: T1, hERG (KCNH2); assay: Inhibition of hERG expressed in HEK293 cells at 10 uM by whole-cell patch clamp electrophysiology method relative to control; type: toxicity, cell-based; conditions: HEK293 cells that express hERG
[9] = target: T3, Potassium channel subfamily T member 2 (Homo sapiens, UniProt Q6UVM3); assay: Inhibition of human KCNT2 expressed in HEK cells at +60 mV holding potential by whole-cell patch clamp electrophysiology method; type: cell-based
T3 sequence (Q6UVM3 whole entry): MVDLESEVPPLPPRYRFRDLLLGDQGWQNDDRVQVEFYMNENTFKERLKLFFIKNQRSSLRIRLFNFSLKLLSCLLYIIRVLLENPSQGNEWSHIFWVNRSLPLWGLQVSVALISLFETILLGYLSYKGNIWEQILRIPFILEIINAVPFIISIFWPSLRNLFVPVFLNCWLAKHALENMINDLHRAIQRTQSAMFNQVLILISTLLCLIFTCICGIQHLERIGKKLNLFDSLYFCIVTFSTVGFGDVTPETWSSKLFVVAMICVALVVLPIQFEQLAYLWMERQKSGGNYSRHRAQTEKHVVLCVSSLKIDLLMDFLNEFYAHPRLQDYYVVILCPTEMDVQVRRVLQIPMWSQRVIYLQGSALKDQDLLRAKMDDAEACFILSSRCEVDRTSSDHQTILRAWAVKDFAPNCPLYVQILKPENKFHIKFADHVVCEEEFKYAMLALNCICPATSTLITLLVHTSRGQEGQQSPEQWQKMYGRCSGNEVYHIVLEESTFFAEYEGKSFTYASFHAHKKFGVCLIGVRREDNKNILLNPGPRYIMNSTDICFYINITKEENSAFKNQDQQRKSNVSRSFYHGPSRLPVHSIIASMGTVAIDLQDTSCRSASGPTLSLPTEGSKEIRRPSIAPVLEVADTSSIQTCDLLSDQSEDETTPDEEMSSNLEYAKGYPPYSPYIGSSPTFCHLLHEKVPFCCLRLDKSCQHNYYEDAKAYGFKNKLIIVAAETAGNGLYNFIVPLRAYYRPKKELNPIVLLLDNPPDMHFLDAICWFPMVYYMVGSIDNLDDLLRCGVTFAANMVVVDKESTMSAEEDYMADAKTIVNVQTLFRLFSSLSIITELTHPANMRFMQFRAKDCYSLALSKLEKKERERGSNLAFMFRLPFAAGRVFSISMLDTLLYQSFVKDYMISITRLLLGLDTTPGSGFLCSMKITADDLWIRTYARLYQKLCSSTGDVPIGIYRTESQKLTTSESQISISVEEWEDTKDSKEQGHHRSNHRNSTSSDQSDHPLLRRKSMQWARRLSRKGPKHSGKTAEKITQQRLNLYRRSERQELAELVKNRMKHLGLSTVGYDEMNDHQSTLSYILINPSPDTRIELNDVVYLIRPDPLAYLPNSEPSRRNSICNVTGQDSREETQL
Summary of the method: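 Human KCNT2 transiently expressed in HEK cells and recorded by whole-cell patch clamp at 20–22 °C, 24 h after transfection. Pipette (mM): 130 KCl, 10 NaCl, 10 HEPES, 5 EGTA, pH 7.3–7.4, with ATP omitted. Each cell received one perfused concentration; DMSO ≤0.3%. Current at the end of the depolarizing pulse was normalized and fitted to a binding isotherm with Hill coefficient; ≥6 determinations per point, mean ± SEM.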

Sequence of Voltage-gated inwardly rectifying potassium channel KCNH2 (Q12809 whole entry): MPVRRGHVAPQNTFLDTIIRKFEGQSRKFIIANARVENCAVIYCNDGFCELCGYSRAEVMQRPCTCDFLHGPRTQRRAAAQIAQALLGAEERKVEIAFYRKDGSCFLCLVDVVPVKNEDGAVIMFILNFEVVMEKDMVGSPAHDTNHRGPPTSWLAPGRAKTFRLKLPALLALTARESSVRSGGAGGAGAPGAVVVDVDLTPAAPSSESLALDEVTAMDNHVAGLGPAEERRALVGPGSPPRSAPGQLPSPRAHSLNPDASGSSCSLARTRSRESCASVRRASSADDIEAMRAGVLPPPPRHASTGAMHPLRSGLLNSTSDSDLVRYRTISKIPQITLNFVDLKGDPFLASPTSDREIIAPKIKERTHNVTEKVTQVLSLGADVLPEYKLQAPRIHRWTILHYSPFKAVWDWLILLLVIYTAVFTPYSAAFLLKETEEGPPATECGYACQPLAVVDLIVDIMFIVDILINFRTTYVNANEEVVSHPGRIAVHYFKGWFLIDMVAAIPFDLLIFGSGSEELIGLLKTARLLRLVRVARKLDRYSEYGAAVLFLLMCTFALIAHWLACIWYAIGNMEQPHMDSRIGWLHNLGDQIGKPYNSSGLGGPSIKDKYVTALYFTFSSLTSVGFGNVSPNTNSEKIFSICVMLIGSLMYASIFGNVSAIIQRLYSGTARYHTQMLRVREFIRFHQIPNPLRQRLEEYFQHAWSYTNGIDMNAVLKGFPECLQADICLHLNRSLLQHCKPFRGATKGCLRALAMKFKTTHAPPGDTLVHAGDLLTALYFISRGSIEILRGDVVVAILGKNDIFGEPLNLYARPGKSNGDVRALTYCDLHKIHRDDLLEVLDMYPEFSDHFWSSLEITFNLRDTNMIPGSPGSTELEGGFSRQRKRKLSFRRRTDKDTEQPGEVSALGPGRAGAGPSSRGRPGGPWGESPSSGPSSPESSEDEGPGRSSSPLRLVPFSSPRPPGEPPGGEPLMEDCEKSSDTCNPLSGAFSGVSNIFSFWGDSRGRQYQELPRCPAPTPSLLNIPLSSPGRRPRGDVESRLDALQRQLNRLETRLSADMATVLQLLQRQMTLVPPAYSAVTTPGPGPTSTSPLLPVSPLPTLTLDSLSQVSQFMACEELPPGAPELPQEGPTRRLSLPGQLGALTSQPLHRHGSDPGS
T1 sequence (Q12809 whole entry): as above

Question: With `COc1ccc(Cl)cc1NC(=O)CN1CCN(S(=O)(=O)N2CCC(C)CC2)CC1` as the compound, how does the inhibition at 10 µM [1] read?
Answer: Its inhibition at 10 µM is 40%.

Question: Which fraction unbound at 4 h, 10 µM [2] does the source give for `O=C(NCc1ccccc1)[C@H](Cc1c[nH]c2ccccc12)NCc1ccc(Oc2ccccc2)cc1` here?
Answer: The fraction unbound at 4 h, 10 µM was 0.01.

Question: What about the “inhibition (INH)” value [3] of the same compound?
Answer: The value was “Not Active”.

Question: What about the remaining at 2 h [4] of the same compound?
Answer: The remaining at 2 h was less than 80%.

Question: And the CLint scaled [5]?
Answer: Its CLint scaled is less than 80 mL/min/kg.

Question: For `CC(C)(C)CNC(=O)Nc1ccc2c(c1)CCN2Cc1ccc(F)cc1`, which IC50 [6] is on record?
Answer: The IC50 was 5.5 µM.

Question: What about the inhibition at 10 µM [7] of the same compound?
Answer: The inhibition at 10 µM was 30%.

Question: With `Oc1ccc2ccccc2c1CNCCc1c[nH]c2ccccc12` as the compound, how does the IC50 [6] read?
Answer: The IC50 was 8.7 µM.

Question: And the inhibition at 10 µM [7]?
Answer: Its inhibition at 10 µM is 30%.

Question: What does the source list for `CCOC(=O)[C@@H]1CS[C@@]2(C(=O)Nc3ccc(Br)cc32)N1C(=O)c1ccc(Cl)cc1`?
Answer: inhibition (INH) [3]: Not Active; remaining at 2 h [4]: 0%

Question: For `O=C(Nc1cccc(C(F)(F)F)c1)c1ccc2nc(N3C(=O)c4ccccc4C3=O)sc2c1`, which inhibition at 10 µM [8] is on record?
Answer: The inhibition at 10 µM was 15%.

Question: For `Cc1cc(O)ccc1N/C=C/C(=O)c1ccccc1`, which inhibition at 10 µM [8] is on record?
Answer: Its inhibition at 10 µM is 15%.

Question: What does the source list for `O=S(=O)(Nc1ccc2c(c1)CCN2Cc1ccc(C(F)(F)F)cc1C(F)(F)F)C1CCCCC1`?
Answer: fraction unbound at 4 h, 10 µM [2]: 0.01; IC50 [9]: 1270 nM; inhibition (INH) [3]: Not Active; remaining at 2 h [4]: < 80%; CLint scaled [5]: < 1 mL/min/kg
